This is a sample that favours compounds with a hit; in the whole collection about 1.2% have one here.
procasp7 counter: counter-screen: procaspase-7 (human) activation; P55210; 330,000 tested, 0.093% active; activation, % at 8.5 µM; recombinant procaspase-7, Ac-DEVD-pNA absorbance 405 nm; D23A/D198A/D206A triple mutant, cannot self-cleave; scale: DMSO 0, 5 µM enzyme 100; AID 463210;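 active means percent activation above the screen-wide mean plus 3 SD, cut at about 25% in these data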
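Assay system: Uncleavable procaspase-7 mutant enzyme; Input: 2 µM procaspase-7 mutant as dispensed; Also added: DEVD-pNA substrate; Medium: Zinc-free HEPES pH 7.4 with 300 mM NaCl, 0.01% Triton X-100; Timing: 1 h compound preincubation, 2 h substrate cleavage, 25 °C; Measured by: Epi-absorbance of released pNA at 405 nm, two timepoints.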
IDE act: IDE (human) activation, cell-based | P14735 | activation, % at 5.96 µM | 340,000 tested, 0.073% active | HEK cells, FAbeta-B cleavage, fluorescence polarization; 0% vehicle, 100% cell-free pure enzyme wells;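 active means activation above the mean of all tested compounds plus 3 SD, set per screening campaign, cut at about 17% in these data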
Target sequence (P14735 whole entry, looked up): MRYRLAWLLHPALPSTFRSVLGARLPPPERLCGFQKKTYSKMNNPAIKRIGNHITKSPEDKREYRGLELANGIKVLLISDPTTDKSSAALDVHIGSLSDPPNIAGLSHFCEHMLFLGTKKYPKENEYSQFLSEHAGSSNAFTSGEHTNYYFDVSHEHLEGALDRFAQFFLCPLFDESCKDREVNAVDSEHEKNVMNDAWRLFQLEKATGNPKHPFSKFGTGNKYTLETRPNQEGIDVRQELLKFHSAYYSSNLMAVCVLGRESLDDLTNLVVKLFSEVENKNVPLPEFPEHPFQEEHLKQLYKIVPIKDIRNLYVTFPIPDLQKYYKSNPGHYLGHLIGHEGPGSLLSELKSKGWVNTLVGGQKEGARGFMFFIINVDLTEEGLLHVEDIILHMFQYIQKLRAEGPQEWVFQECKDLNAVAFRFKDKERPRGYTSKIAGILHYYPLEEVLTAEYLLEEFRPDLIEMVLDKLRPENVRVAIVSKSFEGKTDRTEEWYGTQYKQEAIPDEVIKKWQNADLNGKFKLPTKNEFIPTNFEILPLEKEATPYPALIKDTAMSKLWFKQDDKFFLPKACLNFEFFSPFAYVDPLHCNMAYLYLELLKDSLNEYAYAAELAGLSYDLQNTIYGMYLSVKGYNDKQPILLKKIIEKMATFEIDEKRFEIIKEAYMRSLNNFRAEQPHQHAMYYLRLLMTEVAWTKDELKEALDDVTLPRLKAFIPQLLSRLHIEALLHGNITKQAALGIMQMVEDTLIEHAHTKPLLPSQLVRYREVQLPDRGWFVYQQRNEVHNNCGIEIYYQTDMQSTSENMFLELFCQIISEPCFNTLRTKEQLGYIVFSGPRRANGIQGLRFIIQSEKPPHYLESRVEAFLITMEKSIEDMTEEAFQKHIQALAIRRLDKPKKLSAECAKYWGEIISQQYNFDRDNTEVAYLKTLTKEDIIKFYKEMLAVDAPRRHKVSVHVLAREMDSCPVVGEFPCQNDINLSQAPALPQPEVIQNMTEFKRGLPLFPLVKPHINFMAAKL
IDE cell inh: inhibitors of human insulin-degrading enzyme in cells. HEK cells, FAbetaB cleavage, fluorescence polarization. P14735. inhibition, % at 5.59 µM. 320,000 tested, 0.41% active. AID 434962;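 active means percent inhibition above the average of all tested compounds plus 3 SD, set per screening campaign, cut at about 16% in these data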;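 further: IDE supplied by intact live HEK cells; FP after avidin binding of uncleaved biotin substrate so inhibition keeps polarization high; 0% = DMSO wells and 100% = 60 µM reference IDE inhibitor Ii1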
procasp3 activ: activates human procaspase-3 | recombinant procaspase-3 D3A, Ac-DEVD-pNA absorbance 405 nm | 330,000 tested, 0.11% active | AID 463141 | P42574 | activation, % at 8.5 µM;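 active means activation above the mean of all tested compounds plus 3 SD, cut at about 21% in these data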;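 further: 0% = DMSO alone and 100% = DMSO wells spiked with extra 5 µM PC-3 D3A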
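Test system: Procaspase-3 D3A mutant, all three cleavage aspartates alanine | Dosing: Single dose, 8.5 µM nominal compound, 0.8% DMSO | Schedule: 1 h preincubation, 2 h reaction | Technique: 405 nm absorbance of p-nitroaniline, reads at 0 and 120 min | Repeats: One well per compound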
TPT1 inhibitor: inhibitors of Candida albicans tRNA 2'-phosphotransferase TPT1; recombinant caTPT1, FP RNA substrate dephosphorylation; inhibition, % at 5 µM; 300,000 tested, 0.81% active;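 active means inhibition above the mean of all tested compounds plus 3 SD, set per screening campaign, cut at about 24% in these data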;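 further: plate controls were DMSO alone for no effect and ferristatin control at 100 nM for full effect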
IDE inh confirm: cellular human IDE inhibition, confirmation. shares compounds with IDE cell inh. HEK cells, FAbetaB cleavage, fluorescence polarization. inhibition, % at 5.59 µM. 1,200 tested, 51% active;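 active means mean inhibition across triplicate wells above the cutoff set by the earlier primary insulin-degrading enzyme screen, cut at about 16% in these data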;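 further: 0% = DMSO wells and 100% = 60 µM reference IDE inhibitor Ii1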
HEK293 tox: HEK cell cytotoxicity, counter-screen for IDE inhibitors. shares compounds with IDE cell inh. HEK293 cytotoxicity, ATP luminescence. inhibition, % at 5.59 µM. 1,200 tested, 28% active; in the data active means inhibition above about 22%;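 further: 0% = vehicle wells and 100% = reference cytotoxic drug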
The depositor's hits bear a star; x = no result shown.

SMILES	procasp7 counter	IDE act	IDE cell inh	procasp3 activ	TPT1 inhibitor	IDE inh confirm	HEK293 tox
COc1cc(/C=C2/SC(=S)N(CC(=O)O)C2=O)ccc1OC(=O)c1ccco1	-24	-19	26*	-13	5	90*	9
COc1ccc2[nH]c3c(N4CC(C)OC(C)C4)ncnc3c2c1 (stereo not drawn)	-4	x	17*	-4	5	7	11
CC(=O)Nc1ccc2c(c1)N(S(=O)(=O)c1cccs1)CCC2	1	4	-5	0	-3	x	x
NC(=O)N/N=C/C=C/c1ccc(F)cc1	3	-1	-6	-4	0	x	x
Cc1ccccc1S(=O)(=O)Cc1ccc(C(=O)N2CCN(c3cccc(C)c3C)CC2)o1	2	-6	17*	0	-3	6	69*
CC(C)(C)OC(=O)N1CCN(c2ccc([N+](=O)[O-])cc2)CC1	-4	-4	-4	-4	-1	x	x
O=[N+]([O-])c1ccc(Cl)c(S(=O)(=O)/N=C(/c2ccccc2)N2CCOCC2)c1	-3	3	1	-9	-2	x	x
COc1ccc2c(c1)CCCC2=O	x	6	x	x	x	x	x
Cc1cc(C(F)(F)F)c2c(n1)sc1c(O)cc(=O)[nH]c12	2	1	4	0	-5	x	x
COc1ccc(-c2noc(CSc3nnc(-c4ccccc4)n3C)n2)cc1	8	-18	17*	-3	-3	9	16
COc1ccccc1-[n+]1c(C)cc(/C=C2\Sc3ccccc3N2C)cc1C	-37	-70	52*	-17	123*	104*	113*
Cc1cc(=O)n2nc(N3CCCC(C(=O)NCCCN4CC(C)CC(C)C4)C3)sc2n1 (stereo not drawn)	-3	1	4	2	2	x	x
Cc1c(OC(C)C(=O)NCc2ccncc2)ccc2c3c(c(=O)oc12)CCCC3 (stereo not drawn)	2	-38	19*	5	0	17*	18
Cn1c(N)c(C(=O)CSc2nc(N)cc(N)n2)c(=O)n(C)c1=O	0	-32	21*	-5	-1	8	9
COc1cccc(NC(=O)COC(=O)/C=C/c2c(C)nn(-c3ccccc3)c2C)c1	0	-17	25*	-11	x	21*	11
O=C(NCCN1CCOCC1)/C(=C/c1ccc(Cl)cc1)NC(=O)c1ccccc1	9	0	4	3	-1	x	x
C=CCOC(=O)c1cc(-c2ccc(/C=C3\C(=O)NC(=O)C(C#N)=C3C)o2)ccc1Cl	x	0	x	x	x	x	x
O=C(/C=C/c1ccc(OCc2cccc(Cl)c2)cc1)N1CCOCC1	6	-6	18*	1	-4	10	18
C/C(=N/NC(=O)CN1CCN(Cc2ccccc2Cl)CC1)c1ccncc1	-2	-22	24*	-2	1	15	7
c1ccc2c(c1)CCN(c1ncnc3c1[nH]c1ccccc13)C2	-3	-25	21*	-2	0	17*	80*
Cn1c(SCC(=O)Nc2ccc3nc(SCC(=O)N4CCCC4)sc3c2)nnc1-c1ccccc1	-1	x	21*	1	5	14	10
Cc1ccc(NC(=O)c2ccc(S(=O)(=O)NCc3cccnc3)cc2)c(C)c1	0	4	-2	-4	5	x	x
O=C(NCc1ccccc1)c1ccc(S(=O)(=O)N2CCCc3ccccc32)cc1	1	7	-1	-2	-4	x	x
CCCCCC(=O)Nc1sc(C)c(C)c1C#N	-13	-5	2	4	2	x	x
O=C(Cn1c(CO)nc2ccccc21)NCc1ccc2c(c1)OCO2	3	-3	-2	0	-4	x	x
SMILES	procasp7 counter	IDE act	IDE cell inh	procasp3 activ	TPT1 inhibitor	IDE inh confirm	HEK293 tox
CC(=O)NC(c1ccco1)c1cc(Cl)c2ccccc2c1O (stereo not drawn)	-26	-7	36*	-17	x	11	6
CCN(CC)S(=O)(=O)c1ccc2c(c1)oc(=O)n2CC(=O)NC1CCCCC1	-10	-2	7	3	4	x	x
CCCCC(=O)NC(c1ccc(Cl)cc1)c1ccc2cccnc2c1O (stereo not drawn)	-7	-6	19*	-1	0	4	99*
CCOC(=O)C1=C(C)N(c2ccc(OC)cc2)C(=O)/C1=C\c1ccc(O)c(OCC)c1	-43	-4	7	-25	3	x	x
Cc1cc[n+](C(C)C(=O)c2ccc(-c3ccccc3)cc2)cc1 (stereo not drawn)	4	-16	21*	2	2	8	77*
CS(=O)(=O)Nc1nc2n(n1)C(c1ccccc1)C=C(c1ccc(Br)cc1)N2 (stereo not drawn)	-8	-64	63*	-6	-100	79*	7
Cc1cc2c(cc1S(=O)(=O)Nc1cccc(C)c1C)n(C)c(=O)c(=O)n2C	-1	1	4	-7	-1	x	x
CC(=O)N1CCc2ccc([N+](=O)[O-])cc21	x	0	x	x	x	x	x
Cc1cccc(N2CCN(C(=O)CSCc3c(C)noc3C)CC2)c1C	3	-3	17*	-6	-3	0	65*
CCCCn1c(N)c(N(CC(C)C)C(=O)COC(=O)C2(c3ccccc3)CC2)c(=O)[nH]c1=O	7	3	-1	12	3	x	x
COc1ccc(CNC(=O)COC(=O)c2ccc(F)c(S(=O)(=O)N3CCOCC3)c2)cc1	3	-3	17*	-2	x	1	7
CN(C)S(=O)(=O)c1cccc(C(=O)Nc2ccccc2C(=O)NC2CC2)c1	2	-1	8	0	x	x	x
Clc1ncccc1-c1nc2ccccc2s1	5	2	-3	3	-5	x	x
COc1ccc([N+](=O)[O-])cc1/C=N/NC(=O)/C(=C\c1cccs1)NC(=O)c1ccccc1	2	-4	28*	0	-5	14	8
C=CCn1c(SCC(=O)N2CCc3ccccc3C2)nc2sc(CC)cc2c1=O	-1	-2	17*	-3	5	7	12
COc1ccc(N=C(C)C2=C(O)c3ccccc3C2=O)cc1	-11	-5	18*	7	0	7	16
COc1ccccc1[C@H]1C(c2ccc(F)cc2)=NN(c2ccccc2)[C@@H]1CO	13	-1	x	10	x	x	x
COc1ccc(NC(=O)/C(C#N)=C\c2ccc(Br)o2)cc1	3	4	0	-1	5	x	x
Cc1ccc2nc(NC(=O)CSc3nc4c(c(=O)n3C)SC(C)C4)sc2c1 (stereo not drawn)	14	-21	25*	-5	4	12	20
Fc1ccc2[nH]c3c(NCc4ccccc4)ncnc3c2c1	-7	-24	88*	-11	-1	67*	59*

Bioassay records: PubChem, The Scripps Research Institute Molecular Screening Center
